Experimental data reported in ChEMBL document CHEMBL2021842, “COMPARE analysis of the toxicity of an iminoquinone derivative of the imidazo[5,4-f]benzimidazoles with NAD(P)H:quinone oxidoreductase 1 (NQO1) activity and computational docking of quinones as NQO1 substrates” (Bioorg Med Chem, 2012).

What was measured:
Type in all cases: functional
Conditions in all cases: read-out: Activity
HT-29 = assay: Growth inhibition of human HT-29 cells assessed as cell growth at 10 uM relative to untreated control
Outline: (§1)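 NCI DTP 60-cell-line screen, first stage: a single 10 µM dose of compound given to the human tumour panel. Result reported as percent growth relative to control, on a mean growth graph.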

TK-10 = assay: Growth inhibition of human TK10 cells assessed as cell growth at 10 uM relative to untreated control
Outline: (§2)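 This is the first stage of the NCI DTP 60-human-tumour-cell-line screen, covering nine tissue types. Cells receive a single dose of the test compound, and the output is reported as mean growth %.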

HOP-92 = assay: Growth inhibition of human HOP92 cells assessed as cell growth at 10 uM relative to untreated control; outline: as §1
Malme-3M = assay: Growth inhibition of human MALME-3M cells assessed as cell growth at 10 uM relative to untreated control; outline: as §1
NCI-H460 = assay: Growth inhibition of human NCI-H460 cells assessed as cell growth at 10 uM relative to untreated control
Outline: (§3)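 First stage of the NCI DTP 60 human tumour cell-line screen. Cells were exposed to a single dose of 10 µM. Output is reported as growth % relative to control.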

SK-MEL-2 = assay: Growth inhibition of human SK-MEL-2 cells assessed as cell growth at 10 uM relative to untreated control; outline: as §3
SR = assay: Growth inhibition of human SR cells assessed as cell growth at 10 uM relative to untreated control; outline: as §2
SNB-19 = assay: Growth inhibition of human SNB19 cells assessed as cell growth at 10 uM relative to untreated control; outline: as §2
MDA-MB-468 = assay: Growth inhibition of human MDA-MB-468 cells assessed as cell growth at 10 uM relative to untreated control; outline: as §3
SF-295 = assay: Growth inhibition of human SF295 cells assessed as cell growth at 10 uM relative to untreated control; outline: as §3
SF-539 = assay: Growth inhibition of human SF539 cells assessed as cell growth at 10 uM relative to untreated control; outline: as §3
HCC 2998 = assay: Growth inhibition of human HCC2998 cells assessed as cell growth at 10 uM relative to untreated control; outline: as §1
[1] = Growth inhibition of human […] cells assessed as cell growth at 10 uM relative to untreated control; outline: as §3
DU-145 = assay: Growth inhibition of human DU145 cells assessed as cell growth at 10 uM relative to untreated control; outline: as §1
SK-MEL-5 = assay: Growth inhibition of human SK-MEL-5 cells assessed as cell growth at 10 uM relative to untreated control; outline: as §3
OVCAR-3 = assay: Growth inhibition of human OVCAR3 cells assessed as cell growth at 10 uM relative to untreated control; outline: as §3
ACHN = assay: Growth inhibition of human ACHN cells assessed as cell growth at 10 uM relative to untreated control; outline: as §1
MDA-MB-435 = assay: Growth inhibition of human MDA-MB-435 cells assessed as cell growth at 10 uM relative to untreated control; outline: as §3
CAKI-1 = assay: Growth inhibition of human Caki1 cells assessed as cell growth at 10 uM relative to untreated control; outline: as §1
SW-620 = assay: Growth inhibition of human SW620 cells assessed as cell growth at 10 uM relative to untreated control; outline: as §2
NCI/ADR-RES = assay: Growth inhibition of human NCI/ADR-RES cells assessed as cell growth at 10 uM relative to untreated control; outline: as §3
BT-549 = assay: Growth inhibition of human BT549 cells assessed as cell growth at 10 uM relative to untreated control; outline: as §1
MDA-MB-231 = assay: Growth inhibition of human MDA-MB-231 cells assessed as cell growth at 10 uM relative to untreated control; outline: as §3
SK-MEL-28 = assay: Growth inhibition of human SK-MEL-28 cells assessed as cell growth at 10 uM relative to untreated control; outline: as §3
MCF7 = assay: Growth inhibition of human MCF7 cells assessed as cell growth at 10 uM relative to untreated control; outline: as §3
HCT-15 = assay: Growth inhibition of human HCT15 cells assessed as cell growth at 10 uM relative to untreated control; outline: as §1
PC-3 = assay: Growth inhibition of human PC3 cells assessed as cell growth at 10 uM relative to untreated control; outline: as §3
SNB-75 = assay: Growth inhibition of human SNB75 cells assessed as cell growth at 10 uM relative to untreated control; outline: as §2
HCT-116 = assay: Growth inhibition of human HCT116 cells assessed as cell growth at 10 uM relative to untreated control; outline: as §1
NCI-H522 = assay: Growth inhibition of human NCI-H522 cells assessed as cell growth at 10 uM relative to untreated control; outline: as §3
NCI-H226 = assay: Growth inhibition of human NCI-H226 cells assessed as cell growth at 10 uM relative to untreated control; outline: as §3
M14 = assay: Growth inhibition of human M14 cells assessed as cell growth at 10 uM relative to untreated control; outline: as §1
LOX IMVI = assay: Growth inhibition of human LOXIMVI cells assessed as cell growth at 10 uM relative to untreated control; outline: as §1
EKVX = assay: Growth inhibition of human EKVX cells assessed as cell growth at 10 uM relative to untreated control; outline: as §1
HL-60(TB) = assay: Growth inhibition of human HL-60(TB) cells assessed as cell growth at 10 uM relative to untreated control
Outline: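 NCI DTP NCI-60 screen, first stage: a single dose applied to 60 human tumour cell lines from nine tissue types. Output is reported as growth %.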

IGROV-1 = assay: Growth inhibition of human IGROV1 cells assessed as cell growth at 10 uM relative to untreated control; outline: as §1
SN12C = assay: Growth inhibition of human SN12C cells assessed as cell growth at 10 uM relative to untreated control; outline: as §2
MOLT-4 = assay: Growth inhibition of human MOLT4 cells assessed as cell growth at 10 uM relative to untreated control; outline: as §3
HOP-62 = assay: Growth inhibition of human HOP62 cells assessed as cell growth at 10 uM relative to untreated control; outline: as §1
SK-OV-3 = assay: Growth inhibition of human SKOV3 cells assessed as cell growth at 10 uM relative to untreated control; outline: as §3
NCI-H23 = assay: Growth inhibition of human NCI-H23 cells assessed as cell growth at 10 uM relative to untreated control; outline: as §3
KM12 = assay: Growth inhibition of human KM12 cells assessed as cell growth at 10 uM relative to untreated control; outline: as §1
UO-31 = assay: Growth inhibition of human UO31 cells assessed as cell growth at 10 uM relative to untreated control; outline: as §2
CCRF-CEM = assay: Growth inhibition of human CCRF-CEM cells assessed as cell growth at 10 uM relative to untreated control; outline: as §1
[2] = Growth inhibition of human Hs 578T cells assessed as cell growth at 10 uM relative to untreated control; outline: as §1
T47D = assay: Growth inhibition of human T47D cells assessed as cell growth at 10 uM relative to untreated control; outline: as §2
OVCAR-5 = assay: Growth inhibition of human OVCAR5 cells assessed as cell growth at 10 uM relative to untreated control; outline: as §3
786-0 = assay: Growth inhibition of human 786-0 cells assessed as cell growth at 10 uM relative to untreated control; outline: as §1
K562 = assay: Growth inhibition of human K562 cells assessed as cell growth at 10 uM relative to untreated control; outline: as §1
A498 = assay: Growth inhibition of human A498 cells assessed as cell growth at 10 uM relative to untreated control; outline: as §1
UACC-62 = assay: Growth inhibition of human UACC62 cells assessed as cell growth at 10 uM relative to untreated control; outline: as §2
SF-268 = assay: Growth inhibition of human SF268 cells assessed as cell growth at 10 uM relative to untreated control; outline: as §3
RXF 393 = assay: Growth inhibition of human RXF393 cells assessed as cell growth at 10 uM relative to untreated control; outline: as §3
NCI-H322M = assay: Growth inhibition of human NCI-H322M cells assessed as cell growth at 10 uM relative to untreated control; outline: as §3

`N=C1c2nc3n(c2C(=O)c2nc4n(c21)CCCCC4)CCCCC3` gave a growth at 10 µM (HT-29) of 106%, a growth at 10 µM (TK-10) of 142% and a growth at 10 µM (HOP-92) of 126%. For the same compound, the growth at 10 µM (Malme-3M) was 103%, the growth at 10 µM (NCI-H460) was 92.6% and the growth at 10 µM (SK-MEL-2) was 118%. The growth at 10 µM (SR) was 91.8%, the growth at 10 µM (SNB-19) was 113% and the growth at 10 µM (MDA-MB-468) was 99.8%. It also gave a growth at 10 µM (SF-295) of 93.8%, a growth at 10 µM (SF-539) of 105% and a growth at 10 µM (HCC 2998) of 112%. It also gave a growth at 10 µM [1] of 99.1%, a growth at 10 µM (DU-145) of 113% and a growth at 10 µM (SK-MEL-5) of 88.7%. For the same compound, the growth at 10 µM (OVCAR-3) was 111%, the growth at 10 µM (ACHN) was 105% and the growth at 10 µM (MDA-MB-435) was 111%. The growth at 10 µM (CAKI-1) was 95.1%, the growth at 10 µM (SW-620) was 105% and the growth at 10 µM (NCI/ADR-RES) was 110%. For the same compound, the growth at 10 µM (BT-549) was 110%, the growth at 10 µM (MDA-MB-231) was 117% and the growth at 10 µM (SK-MEL-28) was 118%. The growth at 10 µM (MCF7) was 94.5%, the growth at 10 µM (HCT-15) was 109% and the growth at 10 µM (PC-3) was 113%. For the same compound, the growth at 10 µM (SNB-75) was 105%, the growth at 10 µM (HCT-116) was 107% and the growth at 10 µM (NCI-H522) was 90.9%. It also gave a growth at 10 µM (NCI-H226) of 98.2%, a growth at 10 µM (M14) of 108% and a growth at 10 µM (LOX IMVI) of 92%. It also gave a growth at 10 µM (EKVX) of 103%, a growth at 10 µM (HL-60(TB)) of 103% and a growth at 10 µM (IGROV-1) of 130%. For the same compound, the growth at 10 µM (SN12C) was 106%, the growth at 10 µM (MOLT-4) was 93.7% and the growth at 10 µM (HOP-62) was 122%. For the same compound, the growth at 10 µM (SK-OV-3) was 107%, the growth at 10 µM (NCI-H23) was 97.3% and the growth at 10 µM (KM12) was 106%. The growth at 10 µM (UO-31) was 83.7%, the growth at 10 µM (CCRF-CEM) was 104% and the growth at 10 µM [2] was 112%. The growth at 10 µM (T47D) was 116%, the growth at 10 µM (OVCAR-5) was 123% and the growth at 10 µM (786-0) was 120%. It also gave a growth at 10 µM (K562) of 102%, a growth at 10 µM (A498) of 91.6% and a growth at 10 µM (UACC-62) of 110%. For the same compound, the growth at 10 µM (SF-268) was 108%, the growth at 10 µM (RXF 393) was 102% and the growth at 10 µM (NCI-H322M) was 110%.
